AHR act: activates the human aryl hydrocarbon receptor; P35869; AHR-responsive luciferase reporter cells, luminescence; activation, % at 5 µM; actives 2.5% (n = 320,000); AID 2796; in the data active = activation above about 47%;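 also: 0% = vehicle wells and 100% = reference agonist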
Target sequence (P35869 whole entry, looked up): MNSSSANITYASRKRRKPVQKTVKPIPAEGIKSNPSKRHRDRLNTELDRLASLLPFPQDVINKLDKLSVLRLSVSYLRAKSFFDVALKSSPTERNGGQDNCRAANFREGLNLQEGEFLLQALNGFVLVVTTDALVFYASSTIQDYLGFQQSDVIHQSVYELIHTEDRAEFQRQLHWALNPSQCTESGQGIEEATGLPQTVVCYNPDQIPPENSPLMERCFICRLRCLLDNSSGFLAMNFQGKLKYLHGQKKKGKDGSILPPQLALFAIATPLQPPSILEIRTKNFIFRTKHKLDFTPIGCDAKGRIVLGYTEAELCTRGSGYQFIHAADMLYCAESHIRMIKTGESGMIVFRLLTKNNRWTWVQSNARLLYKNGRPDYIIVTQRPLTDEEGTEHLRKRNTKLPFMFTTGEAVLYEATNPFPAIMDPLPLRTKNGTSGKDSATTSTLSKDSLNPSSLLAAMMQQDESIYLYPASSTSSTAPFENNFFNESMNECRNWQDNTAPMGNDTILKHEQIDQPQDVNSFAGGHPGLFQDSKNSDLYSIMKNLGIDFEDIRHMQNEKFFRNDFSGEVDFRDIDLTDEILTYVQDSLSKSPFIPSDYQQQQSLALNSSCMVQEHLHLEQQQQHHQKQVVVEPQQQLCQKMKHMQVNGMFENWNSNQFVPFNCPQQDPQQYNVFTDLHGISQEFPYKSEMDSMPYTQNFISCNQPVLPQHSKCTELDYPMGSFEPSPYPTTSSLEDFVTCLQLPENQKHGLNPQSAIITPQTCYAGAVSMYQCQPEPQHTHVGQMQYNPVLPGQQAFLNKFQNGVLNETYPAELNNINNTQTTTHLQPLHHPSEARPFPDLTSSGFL
STAT3 activator: activators of IL-6 induced STAT3 signaling; AID 871; U3A cells, IL-6 STAT3-luciferase reporter, luminescence; 100% = signal with IL-6 EC80 alone; actives 0.91% (n = 190,000); activation (% of control), % at 5.6 µM;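 active = activation above the screen-wide mean of compound activation plus 3 SD, cut at about 130% in these data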;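 also: 0% = background luminescence of wells with medium and substrate only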
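system = STAT3-luciferase reporter U3A cells | reagent = IL-6 stimulus at 33 ng/mL final | timing = 1 h compound pre-exposure, 6 h IL-6 stimulation, 37 °C | measured by = luminescence | evaluation = % activation versus median of IL-6-stimulated wells | control set = IL-6-only wells as 100% reference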
ABCB6 inh MLPCN: human ABCB6 transporter inhibition; AID 602162; actives 0.19% (n = 360,000); K562-ABCB6 porphyrin accumulation, flow cytometry, 1 h; active compounds read low; Q9NP58; fluorescence ratio to DMSO, % at 10 µM;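 active = fluorescence ratio to DMSO below 75%, the collection mean minus 3 SD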;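 also: signal is porphyrin accumulated inside mitochondria; 100% equals median channel fluorescence of DMSO control wells; lower ratio means ABCB6 inhibition with less porphyrin fluorescence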
FXN GAA850 act: increases GAA850 frataxin promoter reporter activity; activation, % at 6 µM; actives 0.56% (n = 360,000); HEK293 lucGAA850 FXN promoter luciferase reporter, 24 h; percent of 10 µM SAHA response;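 active = activation above the average of all compounds screened plus 3 SD, cutoff fixed separately per campaign, cut at about 7.5% in these data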;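 also: 0% = DMSO wells and 100% = 10 µM SAHA wells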
Starred values were filed as active, the others as inactive; nt = no result given. Compounds with a hit are over-represented: about 3.3% of the library has one in this group of screens.

SMILES | AHR act | STAT3 activator | ABCB6 inh MLPCN | FXN GAA850 act
COc1ccc2c(Cn3cnc4cc([N+](=O)[O-])ccc4c3=O)cc(=O)oc2c1 | -0.8 | nt | 100.0 | 0.2
CC(=O)Nc1ccc(CN(C)c2c(C)nc3ccc(C(=O)Nc4ccc(Cl)c(Cl)c4)cn23)cc1 | nt | nt | 96.0 | 0.0
COc1ccccc1CP(=O)(c1ccccc1)c1ccccc1 | 4.3 | 91.8 | 89.0 | -1.2
OC(c1ccccc1)c1nc(/C=C/c2ccccc2)cs1 (stereo not given) | nt | nt | 98.0 | 2.5
CC(C)CCNC(=O)c1nn(Cc2ccccc2)c(=O)c2ccccc12 | 0.4 | nt | 98.0 | 0.4
COc1ccccc1OCCNc1cc(N2CCCCC2)ccc1[N+](=O)[O-] | 68.7* | 101.1 | 97.0 | 4.6
Fc1ccc(OCc2nnc(-c3ccccc3Br)o2)c(Cl)c1 | -7.9 | nt | 95.0 | 4.8
O=C(NC(=S)Nc1ccccc1N1CCCC1)c1ccccc1Br | 74.8* | nt | 98.0 | 2.8
COc1ccc(-c2cc(C)no2)cc1S(=O)(=O)N1CCCN(Cc2ccccc2Cl)C1 | 1.6 | nt | 99.0 | -1.5
COc1ccc(NC(=O)C2Cc3c(-c4cccc(C(C)=O)c4)ccnc3O2)cc1 (stereo not given) | nt | nt | 114.0 | -3.7
COc1ccc(CN2CCN(S(=O)(=O)c3ccc(C)cc3)CC2)cc1OC | 1.8 | nt | 97.0 | 6.4
Cc1oc(-c2ccc(Cl)cc2)cc1-c1nn2c(-c3ccoc3C)nnc2s1 | 52.0* | 99.8 | 99.0 | 2.2
CCc1nc(N2CCCCC2C)c2oc3ccccc3c2n1 (stereo not given) | 48.3* | 94.1 | 102.0 | -1.9
COc1ccc(NC(=S)NC(=O)/C=C/c2ccco2)c(OC)c1 | 67.9* | nt | 100.0 | -0.2
Cc1cc(C(F)(F)F)nc(Nc2nc(C)c3ccccc3n2)n1 | 57.9* | 102.4 | 89.0 | -1.7
COc1ccc(-n2nc(C#N)c(Cl)cc2=O)cc1 | nt | 89.7 | 102.0 | 32.8*
Cc1ccc(S(=O)(=O)N2CCN(Cc3cc(C(C)C)ccc3O)CC2)cc1 | 5.0 | 104.7 | 98.0 | 0.4
Cn1cnc2c1c(=O)n(Cc1ccccc1)c(=O)n2C | 2.9 | nt | 89.0 | 2.0
O=C1NC(c2ccc3c(c2)OCO3)Nc2ccccc21 (stereo not given) | 145.3* | 92.6 | 95.0 | 1.1
Cc1ccc(-c2noc(CNCCCN(C)C)n2)cc1 | 3.1 | 98.8 | 99.0 | 1.5
Oc1ccccc1-n1nc2ccc3nonc3c2n1 | 75.7* | nt | 101.0 | 2.5
COC(=O)c1sc(Nc2ccccc2)nc1C | 7.8 | 105.2 | 99.0 | 9.9*
CCOC(=O)C1=CCN(S(=O)(=O)c2ccccc2C)C1c1ccc(Cl)cc1 (stereo not given) | nt | nt | 101.0 | nt
COc1cccc(C(=O)NC(=S)Nc2ccccc2N2CCCCC2)c1 | 73.1* | nt | 106.0 | -0.9
O=C(COC(=O)c1cc(S(=O)(=O)N2CCOCC2)ccc1O)Nc1ccc2c(c1)OCO2 | 0.2 | nt | 95.0 | -0.8
SMILES | AHR act | STAT3 activator | ABCB6 inh MLPCN | FXN GAA850 act
Fc1ccc(N=C2NN=C(c3cc(F)ccc3F)CS2)cc1 | 12.3 | 89.7 | 106.0 | 1.9
C=CCN1C=C/C(=C\C=C(C#N)C#N)c2ccccc21 | 53.3* | 92.0 | 103.0 | -1.2
CC(C)C(=O)Nc1cccc(C(=O)Nc2nccs2)c1 | -0.6 | 89.2 | 113.0 | -1.6
COc1ccc(C(CNC(=O)CSc2ccc(Br)cc2)N2CCOCC2)cc1 (stereo not given) | 1.9 | nt | 103.0 | 3.4
O=c1oc(-c2cccs2)nc2sc3c(c12)CCCC3 | 3.9 | 111.3 | 101.0 | -1.1
COc1ccc2c(c1)O[C@@]1(CCCC[C@@H]1C)CC2=O | 2.2 | nt | 96.0 | -3.0
Cc1ccc(S(=O)(=O)Nc2c(O)ccc3ccccc23)cc1 | 54.1* | nt | 127.0 | -0.8
O=C(CCSc1ccccc1)Nc1nc2c(s1)COc1ccccc1-2 | 52.0* | 86.2 | 100.0 | 1.6
COc1cc(NC(=O)C2CC(c3c(F)cccc3Cl)=NO2)cc(OC)c1OC (stereo not given) | 2.6 | nt | 96.0 | 0.9
CCCC(=O)Nc1ccccc1N1CCN(C(=O)C(C)C)CC1 | 1.6 | 104.9 | 99.0 | 1.2
O=C(Cc1ccc(S(=O)(=O)N2CCOCC2)s1)N(Cc1ccccc1)c1ccccc1 | -1.6 | nt | 100.0 | 2.7
O=c1[nH]c2cc3c(cc2cc1CN(Cc1cccnc1)C(=S)NCc1ccco1)OCO3 | 65.8* | 98.5 | 93.0 | -0.5
CCOC(=O)c1[nH]c2cc3c(cc2c1NC(=O)CN1CCC2(CC1)OCCO2)OCO3 | 62.0* | 99.1 | 98.0 | -0.2
Cc1ccc(-n2nc(C)c3c2OC(N)=C(C#N)C3c2ccncc2)cc1 (stereo not given) | 17.8 | 125.0 | 98.0 | -1.1
N#CCC(=O)NNc1c([N+](=O)[O-])cc(C(F)(F)F)cc1[N+](=O)[O-] | 3.6 | nt | 101.0 | 1.3
C/C(CCC1CC(C)OC1=O)=N/Nc1nc(-c2ccccc2)cs1 (stereo not given) | 103.0* | 129.4 | 100.0 | 1.5
Cc1ccc(-n2c(=O)cc(N3CC(C)OC(C)C3)[nH]c2=O)cc1 (stereo not given) | -1.1 | 96.3 | 102.0 | -2.0
CCOc1nc(N=C(N)N)nc2c(C)cccc12 | 48.7* | 111.0 | 106.0 | -2.8
O=C(CNS(=O)(=O)c1cccc(F)c1)OCC(=O)N1CCCC1=O | 0.3 | nt | 91.0 | 1.7
CCn1c(SCC(=O)NC2=NCCS2)nnc1C(C)NC(=O)c1ccc(Cl)cc1 (stereo not given) | 0.7 | nt | 102.0 | 0.2
CCN1CCN(Cc2ccc(NC(=O)c3ccc(C)c(NC(=O)c4c[nH]c5cc(C(F)(F)F)ccc5c4=O)c3)cc2C(F)(F)F)CC1 | 40.4 | nt | 93.0 | -1.9
COc1cccc(-c2nnc(-c3ccc(C)o3)o2)c1 | -0.6 | 56.3 | 96.0 | 2.3
c1ccc2c(c1)OCC(c1nnc3sc(-c4ccc5c(c4)OCO5)nn13)O2 (stereo not given) | 47.8* | 102.2 | 94.0 | -0.7
COc1ccc(-c2cc(-c3c(O)c(OC)c4occc4c3OC)[nH]n2)cc1 | 68.8* | 90.2 | 96.0 | -0.5
O=C(CCOc1ccccc1)Nc1ccc(S(=O)(=O)N2CCCC2)cc1 | 0.3 | 96.7 | 100.0 | 0.5
SMILES | AHR act | STAT3 activator | ABCB6 inh MLPCN | FXN GAA850 act
CC(=O)c1ccc(NC(=S)N2CCN(CCN3C(=O)c4cccc5cccc(c45)C3=O)CC2)cc1 | 122.4* | 95.7 | 103.0 | -1.2
CCOc1cc(/C=C2\SC(N)=NC2=O)ccc1O | -3.1 | nt | 101.0 | 1.8
Cc1ccc(NC2=C(NCCO)C(=O)c3ccccc3C2=O)cc1 | 65.4* | 121.6 | 101.0 | 5.0
COc1ccc(-c2nc(C)c(C(C)=O)n2O)cc1OC | 48.2* | 104.4 | 108.0 | -0.5
O=C(Nc1nc2ccccc2[nH]1)c1ccccc1OC(F)F | 50.6* | nt | 89.0 | -1.9
COc1cc(OC)c(OC)cc1/C=C/c1cc(C(=O)O)c2ccccc2n1 | 1.7 | 105.1 | 96.0 | 3.7
CC1CCCCN1C(=O)c1cc2nc(-c3ccccc3)cc(-c3ccccc3)n2n1 (stereo not given) | 9.7 | 99.8 | 90.0 | 0.5
O=C(CC1SC(=O)N(Cc2cccc3ccccc23)C1=O)Nc1nccs1 (stereo not given) | 71.4* | 99.3 | 96.0 | 0.4
Cc1cc(C)n(-c2ccc(C(=O)OCC(=O)Nc3cc(Cl)ccc3[N+](=O)[O-])cc2)n1 | 19.0 | 134.3* | 104.0 | 3.5
Cc1csc(N/N=C/c2c(F)cccc2Cl)n1 | 57.2* | nt | 96.0 | 1.4
Cc1ccc(Cc2c(-c3ccc(F)cc3)nc3c(C)cc(Br)cn23)cc1 | nt | nt | 92.0 | nt
Cn1c(C(C#N)C(=O)Cc2cccc3ccccc23)nc2ccccc21 (stereo not given) | 1.9 | 101.7 | 93.0 | -1.1

High-throughput results from PubChem BioAssay.
